The molecules below were run against Trypanothione reductase (Trypanosoma cruzi, UniProt P28593) (assay: The compound was evaluated for inhibition of trypanothione reductase enzyme).
Procedure, shortened: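 Substrate oxidised trypanothione at six levels spanning 0.25–5 × Km, with inhibitor at four experimentally chosen concentrations. Each condition run in triplicate. Ki obtained by fitting rates to the noncompetitive inhibition equation v = Vmax[S]/(1+[I]/Ki)/(Km+[S]).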

Chain of Trypanothione reductase (P28593 whole entry): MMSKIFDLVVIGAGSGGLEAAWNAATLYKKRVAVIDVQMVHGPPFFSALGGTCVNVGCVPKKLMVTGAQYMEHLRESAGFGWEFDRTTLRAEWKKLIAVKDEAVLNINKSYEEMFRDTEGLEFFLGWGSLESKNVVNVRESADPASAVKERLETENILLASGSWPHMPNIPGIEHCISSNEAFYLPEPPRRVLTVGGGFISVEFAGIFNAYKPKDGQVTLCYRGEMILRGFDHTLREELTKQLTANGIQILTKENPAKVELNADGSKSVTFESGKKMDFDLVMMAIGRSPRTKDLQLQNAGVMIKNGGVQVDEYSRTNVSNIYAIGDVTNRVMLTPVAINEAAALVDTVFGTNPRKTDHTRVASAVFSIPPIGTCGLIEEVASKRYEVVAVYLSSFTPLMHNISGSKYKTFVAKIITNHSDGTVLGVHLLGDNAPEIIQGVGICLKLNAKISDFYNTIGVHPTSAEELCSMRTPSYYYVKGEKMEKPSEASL

Ki [nM] | Structure (SMILES)
280 | COc1ccc2[nH]cc(CC(=O)NCCCNCCCCNCCCNC(=O)Cc3c[nH]c4ccc(OC)cc34)c2c1
850 | O=C(NCCCCNCCCNC(=O)c1cnc2cc(C(F)(F)F)ccc2c1O)c1cnc2cc(C(F)(F)F)ccc2c1O
350 | O=C(CCc1c[nH]c2ccccc12)NCCCNCCCCNCCCNC(=O)CCc1c[nH]c2ccccc12
390 | O=C(Cc1c[nH]c2ccccc12)NCCCNCCCCNCCCNC(=O)Cc1c[nH]c2ccccc12
76 | O=C(Cc1c[nH]c2ccc(Br)cc12)NCCCNCCCCNCCCNC(=O)Cc1c[nH]c2ccc(Br)cc12
1260 | O=C(CCCc1c[nH]c2ccccc12)NCCCNCCCCNCCCNC(=O)CCCc1c[nH]c2ccccc12
750 | O=C(NCCCNCCCCNCCCNC(=O)c1cnc2cc(C(F)(F)F)ccc2c1O)c1cnc2cc(C(F)(F)F)ccc2c1O
1390 | O=C(CCc1ccc(O)c(O)c1)NCCCNCCCCNCCCNC(=O)CCc1ccc(O)c(O)c1 [KUKOAMINE A]
